Measured values collected from several papers.
Compare with care: the assays were run in different laboratories.
Target: Hormonally up-regulated neu tumor-associated kinase (HUNK, Homo sapiens, UniProt P57058)
Residues used in one study (P57058 1-714): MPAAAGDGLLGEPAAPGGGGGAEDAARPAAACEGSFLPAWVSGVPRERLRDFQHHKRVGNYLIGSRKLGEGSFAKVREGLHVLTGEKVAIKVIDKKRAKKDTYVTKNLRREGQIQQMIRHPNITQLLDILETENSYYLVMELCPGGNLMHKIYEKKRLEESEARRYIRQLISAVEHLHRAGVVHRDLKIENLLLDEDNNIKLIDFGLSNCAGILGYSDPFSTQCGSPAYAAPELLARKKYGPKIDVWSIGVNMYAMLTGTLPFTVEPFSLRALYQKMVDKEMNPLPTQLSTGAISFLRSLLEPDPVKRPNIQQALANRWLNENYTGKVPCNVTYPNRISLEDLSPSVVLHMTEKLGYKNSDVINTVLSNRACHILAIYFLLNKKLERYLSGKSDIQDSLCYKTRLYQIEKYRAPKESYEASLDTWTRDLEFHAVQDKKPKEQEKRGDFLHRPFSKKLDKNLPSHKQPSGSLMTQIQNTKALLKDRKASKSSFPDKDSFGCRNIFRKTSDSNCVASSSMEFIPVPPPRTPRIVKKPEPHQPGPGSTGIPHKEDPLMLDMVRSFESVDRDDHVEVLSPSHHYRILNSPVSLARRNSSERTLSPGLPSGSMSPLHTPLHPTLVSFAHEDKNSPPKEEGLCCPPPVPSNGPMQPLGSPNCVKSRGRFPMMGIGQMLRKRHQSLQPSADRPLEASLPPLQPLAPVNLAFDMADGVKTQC

SMILES | read-out | method | tested at | remaining binding
Cc1cnn2ncc(-c3ccnc(N(C)C)n3)c2c1 | binding | – | 1 µM | 100%
C=CC(=O)N1CCC(C(=O)NCC(=O)N2CCN(c3nc(-c4cnc(N)nc4C(F)F)nc(N4CCOCC4)n3)CC2)CC1 | binding | competition with immobilised ligand | 1 µM | 79%
CCCOc1ccc([C@@H]2[C@@H](C(=O)O)[C@H](c3ccc4c(c3)OCO4)CN2CC(=O)Nc2c(CC)cccc2CC)cc1 | cell-free assay | competition with immobilised ligand | 1 µM | 70%
N[C@@H]1CCN(c2nccc(-c3cnn4ncccc34)n2)C1 | binding | – | 1 µM | 100%
COc1cnc(Nc2cccc(S(N)(=O)=O)c2)nc1N1CCN(c2ccccc2)CC1 | binding | competition with immobilised ligand | 1 µM | 74%
NS(=O)(=O)c1cc(NC(=O)Cc2ccccc2)ccc1Oc1cccc(Cl)c1 | cell-free assay | competition with immobilised ligand | 1 µM | 84%
C[C@@H](c1ccc(-n2cnc3c(N)ncnc32)cc1)N1CCc2nn(C)c(Cc3ccccc3)c2C1=O | binding | competition with immobilised ligand | 0.1 µM | 79%
O=C(NCC1CCOCC1)c1n[nH]cc1NC(=O)c1c(F)cccc1F | binding | competition with immobilised ligand | 1 µM | 100%
O=C(c1ccc(Nc2ncc(Cl)c(-c3ccc(Cl)s3)n2)cc1)N1CCC(N2CCCC2)CC1 | binding | competition with immobilised ligand | 1 µM | 100%
CN([C@@H]1CCc2c(CC(=O)O)c3ccccc3n2C1)S(=O)(=O)c1ccc(F)cc1 | cell-free assay | competition with immobilised ligand | 1 µM | 99%
CN(C)c1ncc(F)c(-c2cnn3ncccc23)n1 | binding | – | 1 µM | 100%
O=C(c1ccc(Nc2nccc(-c3cc4ccccc4s3)n2)cc1)N1CCC(N2CCCC2)CC1 | binding | competition with immobilised ligand | 1 µM | 100%
CCC(=O)N[C@H]1CC[C@@H](C(=O)N(C)c2ccc(-c3nc4ccccc4o3)cc2)C1 | cell-free assay | competition with immobilised ligand | 1 µM | 100%
CN(C)c1nccc(-c2cnc3ncccn23)n1 | binding | – | 1 µM | 83%
CCN1CCN(Cc2ccc(C(=O)Nc3ccc(C)c(Oc4ccc5c(c4)CC(=O)N5)c3)cc2C(F)(F)F)CC1 | binding | competition with immobilised ligand | 1 µM | 100%
CN(CCCC(F)(F)F)c1nccc(-c2cnn3ncccc23)n1 | binding | – | 1 µM | 80%
c1cncc(-c2cccc(Nc3nccc(NC4CCCCC4)n3)c2)c1 | binding | competition with immobilised ligand | 10 µM | 100%
C[C@@H]1CCN(c2nccc(-c3cnn4ncccc34)n2)C1 | binding | – | 1 µM | 100%
CSc1cccnc1N1CCN(Cc2nc3ccccc3[nH]2)CC1 | cell-free assay | competition with immobilised ligand | 1 µM | 100%
CC1CCCN1c1nccc(-c2cnn3ncccc23)n1 (stereo not shown) | binding | – | 1 µM | 100%
Cc1cnc(Nc2ccc(C(=O)N3CCC(N4CCCC4)CC3)cc2)nc1-c1cc2ccccc2s1 | binding | competition with immobilised ligand | 1 µM | 100%
CN(c1ccnc(CNc2nc(Nc3ccc4c(c3)CC(=O)N4)ncc2C(F)(F)F)n1)S(C)(=O)=O | cell-free assay | competition with immobilised ligand | 1 µM | 100%
